According to ChEMBL document CHEMBL5137029, “Chemically Tuning Resveratrol for the Effective Killing of Gram-Positive Pathogens” (J Nat Prod, 2022):
In brackets after ≈: the same amount, converted by molar mass. Activity calls are given as the source filed them. The rule behind the calls is not given here.

Experiments:
[1] = tested on: Bacillus cereus; experiment: Antibacterial activity against Bacillus cereus ATCC 14579 incubated for 20 hrs by CLSI based broth microdilution method; format: functional
[2] = tested on: Bacillus cereus; experiment: Antibacterial activity against Bacillus cereus ATCC 10987 incubated for 20 hrs by CLSI based broth microdilution method; format: functional
[3] = tested on: Enterococcus faecalis; experiment: Antibacterial activity against Enterococcus faecalis LMG 08222 incubated for 20 hrs by CLSI based broth microdilution method; format: functional
[4] = tested on: Enterococcus faecalis; experiment: Antibacterial activity against Enterococcus faecalis LMG 16216 incubated for 20 hrs by CLSI based broth microdilution method; format: functional
[5] = tested on: Enterococcus faecalis; experiment: Antibacterial activity against Enterococcus faecalis V583 incubated for 20 hrs by CLSI based broth microdilution method; format: functional
[6] = tested on: Staphylococcus aureus; experiment: Antibacterial activity against Staphylococcus aureus LMG 8224 incubated for 20 hrs by CLSI based broth microdilution method; format: functional
[7] = tested on: Staphylococcus aureus; experiment: Antibacterial activity against Staphylococcus aureus LMG 10147 incubated for 20 hrs by CLSI based broth microdilution method; format: functional
[8] = tested on: Staphylococcus aureus; experiment: Antibacterial activity against Staphylococcus aureus LMG 15975 incubated for 20 hrs by CLSI based broth microdilution method; format: functional
[9] = tested on: Clostridium beijerinckii; experiment: Antibacterial activity against Clostridium beijerinckii B504 incubated for 24 hrs by CLSI based broth microdilution method; format: functional
[10] = tested on: Clostridium botulinum; experiment: Antibacterial activity against Clostridium botulinum CECT551 incubated for 24 hrs by CLSI based broth microdilution method; format: functional
[11] = tested on: Clostridioides difficile; experiment: Antibacterial activity against Clostridium difficile CECT531 incubated for 24 hrs by CLSI based broth microdilution method; format: functional
[12] = Antibacterial activity against Clostridium-ihumii AP5 incubated for 24 hrs by CLSI based broth microdilution method; format: functional
[13] = tested on: Clostridium perfringens; experiment: Antibacterial activity against Clostridium perfringens CECT376 incubated for 24 hrs by CLSI based broth microdilution method; format: functional
[14] = tested on: Clostridium tetani; experiment: Antibacterial activity against Clostridium tetani CECT 4629 incubated for 24 hrs by CLSI based broth microdilution method; format: functional
[15] = tested on: Escherichia coli; experiment: Antimicrobial activity against Escherichia coli LMG […] incubated for 20 hrs by CLSI based broth microdilution method; format: functional
[16] = tested on: Escherichia coli; experiment: Antimicrobial activity against Escherichia coli LMG […] in presence of outer membrane disturbing peptide L-11 incubated for 20 hrs by CLSI based broth microdilution method; format: functional
[17] = Cytotoxicity against human MRC5 cells assessed as cellular metabolism incubated for 72 hrs by MTT assay; format: toxicity, cell-based
Summary of the method: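 MRC-5 cells in DMEM (1 g/L glucose) with 10% heat-inactivated FBS, 2 mM glutamine, penicillin/streptomycin, at 37 °C, 5% CO2. 5 × 10^3 cells/well seeded with increasing compound concentrations, 72 h. MTT added for 4 h, formazan dissolved in DMSO, A570 read. Sigmoidal fit for 50% growth reduction vs untreated; three independent experiments in triplicate.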

[18] = tested on: Bacillus cereus; experiment: Bactericidal activity against Bacillus cereus ATCC 10987 at 16 uM measured upto 24 hrs by CLSI based broth microdilution method; format: functional, organism-based
Summary of the method: (§1)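 Each well then used as a 10% inoculum into fresh cMHB and incubated at 37 °C for 24 h. No regrowth in the MIC range was scored bactericidal, regrowth bacteriostatic. Triplicate.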

[19] = tested on: Enterococcus faecalis; experiment: Bactericidal activity against Enterococcus faecalis V583 at 16 uM measured upto 24 hrs by CLSI based broth microdilution method; format: functional, organism-based; summary of the method: as §1
[20] = tested on: Staphylococcus aureus; experiment: Bactericidal activity against Staphylococcus aureus LMG 8224 at 16 uM measured upto 24 hrs by CLSI based broth microdilution method; format: functional, organism-based; summary of the method: as §1
[21] = tested on: Bacillus cereus; experiment: Bactericidal activity against Bacillus cereus ATCC 10987 measured upto 24 hrs by CLSI based broth microdilution method; format: functional; summary of the method: as §1
[22] = tested on: Enterococcus faecalis; experiment: Bactericidal activity against Enterococcus faecalis V583 measured upto 24 hrs by CLSI based broth microdilution method; format: functional; summary of the method: as §1
[23] = tested on: Staphylococcus aureus; experiment: Bactericidal activity against Staphylococcus aureus LMG 8224 measured upto 24 hrs by CLSI based broth microdilution method; format: functional; summary of the method: as §1
[24] = tested on: Bacillus cereus; experiment: Antibacterial activity against Bacillus cereus ATCC 10987 assessed as decrease in membrane integrity at 2x MIC incubated for 18 hrs by propidium iodide staining assay; format: functional, organism-based
Summary of the method: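 B. cereus grown 18 h in LB at 37 °C, washed in 5 mM HEPES pH 7.4 + 5 mM glucose, OD600 0.5, loaded with 10 μg/mL propidium iodide for 10 min. […] Gramicidin S positive control; triplicate.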

[25] = tested on: Bacillus cereus; experiment: Inhibition of electron transport chain in Bacillus cereus ATCC 10987 by measuring reduction of resazurin upto 120 min by resazurin dye based assay; settings: DDE = dose-dependent effect
Summary of the method: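 B. cereus grown in LB to OD600 1, washed and resuspended in cMHB at OD600 0.2 with 100 μg/mL resazurin. Compounds added at the indicated concentrations; resorufin fluorescence (ex/em 550/590 nm) read every 5 min for 125 min. CCCP at 400, 200, 100 μM positive control; untreated cells and medium with resazurin negative controls; triplicate.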

[26] = Selectivity index, ratio of IC50 for cytotoxicity against human MRC5 cells to MIC for antibacterial activity against Bacillus cereus; format: toxicity, cell-based; settings: read-out: Selectivity Index
[27] = Selectivity index, ratio of IC50 for cytotoxicity against human MRC5 cells to MIC for antibacterial activity against Staphylococcus aureus; format: toxicity, cell-based; settings: read-out: Selectivity Index
[28] = Selectivity index, ratio of IC50 for cytotoxicity against human MRC5 cells to MIC for antibacterial activity against Enterococcus faecalis; format: toxicity, cell-based; settings: read-out: Selectivity Index
[29] = Selectivity index, ratio of IC50 for cytotoxicity against human MRC5 cells to MIC for antibacterial activity against Clostridium tetani; format: toxicity, cell-based; settings: read-out: Selectivity Index
[30] = (§2) Hemolytic activity in human erythrocytes at […] incubated for 1 hrs; format: toxicity, cell-based, Erythrocyte; settings: erythrocytes, read-out: Activity
[31] = tested on: Bacillus cereus; experiment: Antibacterial activity against Bacillus cereus ATCC 10987 assessed as membrane potential change at 0.5 to 2X MIC incubated for 20 mins by DiSC3(5) staining based assay; format: functional, organism-based
Summary of the method: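 B. cereus grown in LB to OD600 1, washed in glucose-HEPES pH 7.4, OD600 0.5, loaded with 2 μM DiSC3(5) for 20 min at 37 °C for baseline. […] Gramicidin S positive control; untreated cells and dye-only medium negative controls; triplicate.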

[32] = tested on: Bacillus cereus; experiment: Bactericidal activity against Bacillus cereus ATCC 10987 at 64 uM measured upto 24 hrs by CLSI based broth microdilution method; format: functional, organism-based; summary of the method: as §1
[33] = tested on: Enterococcus faecalis; experiment: Bactericidal activity against Enterococcus faecalis V583 at 32 uM measured upto 24 hrs by CLSI based broth microdilution method; format: functional, organism-based; summary of the method: as §1
[34] = tested on: Staphylococcus aureus; experiment: Bactericidal activity against Staphylococcus aureus LMG 8224 at […] measured upto 24 hrs by CLSI based broth microdilution method; format: functional, organism-based; settings: dose 128.0 µM
[35] = tested on: Bacillus cereus; experiment: Antibacterial activity against Bacillus cereus ATCC 10987 assessed as reduction in intracellular ATP levels at 100 uM measured upto 120 min by BacTiter-Glo luminescent cell viability assay; format: functional, organism-based
Summary of the method: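 B. cereus ATCC10987 was grown in LB at 37 °C to OD600 1, washed three times in G-HEPES, and resuspended in cMHB at OD600 0.25. Cells were exposed at 37 °C to compounds at 32 μM or to CCCP (100 μM, positive control). At 30, 60 and 120 min, BacTiter-Glo luminescence was read. ATP was normalised to OD600 and expressed as % of untreated cells. Run in triplicate.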

[36] = tested on: Bacillus cereus; experiment: Bactericidal activity against Bacillus cereus ATCC 10987 at […] measured upto 24 hrs by CLSI based broth microdilution method; format: functional, organism-based; settings: dose 128.0 µM
[37] = tested on: Enterococcus faecalis; experiment: Bactericidal activity against Enterococcus faecalis V583 at […] measured upto 24 hrs by CLSI based broth microdilution method; format: functional, organism-based; settings: dose 128.0 µM
[38] = tested on: Erythrocyte; experiment: as §2; format: toxicity, cell-based; settings: erythrocyte, 1 h, […]
[39] = tested on: Bacillus cereus; experiment: Antibacterial activity against Bacillus cereus ATCC 10987 assessed as reduction in intracellular ATP levels measured upto 120 min by BacTiter-Glo luminescent cell viability assay; format: functional, organism-based
Summary of the method: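 B. cereus grown in LB to OD600 1, washed in G-HEPES, resuspended in cMHB at OD600 0.25, treated with 32 μM compound at 37 °C. At 30, 60, 120 min samples mixed with BacTiter-Glo, 5 min room temperature, luminescence read. ATP normalized to OD600, as % of untreated control. CCCP 100 μM positive control; triplicate.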

Compound: CC(C)(C)[Si](C)(C)Oc1ccc(/C=C/c2cc(O)cc(O)c2)cc1
- MIC [1]: 4 µM (≈ 1.37 µg/mL)
- MIC [2]: 8 µM (≈ 2.74 µg/mL)
- MIC [3]: 6.6 µM (≈ 2.26 µg/mL)
- MIC [4]: 8 µM (≈ 2.74 µg/mL)
- MIC [5]: 8 µM (≈ 2.74 µg/mL)
- MIC [6]: 8 µM (≈ 2.74 µg/mL)
- MIC [7]: 8 µM (≈ 2.74 µg/mL)
- MIC [8]: 8 µM (≈ 2.74 µg/mL)
- MIC [9]: 10.6 µM (≈ 3.63 µg/mL)
- MIC [10]: 13.3 µM (≈ 4.56 µg/mL)
- MIC [11]: 21.3 µM (≈ 7.3 µg/mL)
- MIC [12]: 16 µM (≈ 5.48 µg/mL)
- MIC [13]: 13.3 µM (≈ 4.56 µg/mL)
- MIC [14]: 5.3 µM (≈ 1.82 µg/mL)
- MIC [15]: > 128 µM
- MIC [16]: 13.3 µM
- IC50 at 72 h [17]: 15.5 µM
- Activity [18]: Active
- Activity [19]: Active
- Activity [20]: Active
- MIC [21]: 32 µM (≈ 11 µg/mL)
- MIC [22]: 32 µM (≈ 11 µg/mL)
- MIC [23]: 32 µM (≈ 11 µg/mL)
- Activity [24]: Active
- inhibition [25]: Dde
- selectivity ratio [26]: 2
- selectivity ratio [27]: 2
- selectivity ratio [28]: 2
- selectivity ratio [29]: 2
- hemolysis at 1 h, […] [30]: 12.7%
- Activity [31]: Active

Compound: CC(C)[Si](Oc1ccc(/C=C/c2cc(O)cc(O)c2)cc1)(C(C)C)C(C)C
- Activity [32]: Active
- Activity [33]: Active
- Activity [34]: Active
- Activity [24]: Active
- inhibition [25]: Dde
- Activity [31]: Active

Compound: N#CC(C#N)=NNc1cccc(Cl)c1
- Activity [35]: Active

Compound: Oc1ccc(/C=C/c2cc(O)cc(O)c2)cc1 [RESVERATROL]
- Activity [36]: Active
- Activity [37]: Active
- Activity [34]: Active
- Activity [38]: Non-Toxic
- Activity [31]: Active

Compound: CC(C)[Si](Oc1cc(O)cc(/C=C/c2ccc(O)cc2)c1)(C(C)C)C(C)C
- Activity [18]: Active
- Activity [19]: Active
- Activity [20]: Active
- MIC [21]: 32 µM (≈ 12.3 µg/mL)
- MIC [22]: 32 µM (≈ 12.3 µg/mL)
- MIC [23]: 32 µM (≈ 12.3 µg/mL)
- Activity [24]: Active
- Activity [39]: Active
- Activity [31]: Active
